The test system of the first data set is SF-539. Put plainly: Cytotoxicity against human SF539 cells. Type of data set: functional.
Details: not given
The term GI50 denotes the concentration that inhibits growth by half. Low readings indicate more potent growth inhibition, high ones less potent growth inhibition. Compound `CCOP(=O)(OCC)Oc1cc2c(cc1OC)[C@H]1CC[C@]3(C)[C@@H](OP(=O)(OCC)OCC)CC[C@H]3[C@@H]1CC2` registered a GI50 of 19.5 µM. This lies in the double-digit micromolar range.
On the same count and under the same terms, then `CCOP(=O)(OCC)O[C@H]1CC[C@H]2[C@@H]3CCc4cc(O)c(OC)cc4[C@H]3CC[C@]12C`, with 19.5 µM.

The subject of another data set is DU-145. Put plainly: Cytotoxicity against human DU145 cells. Type of data set: functional.
Details: not given
`CCOP(=O)(OCC)Oc1cc2c(cc1OC)[C@H]1CC[C@]3(C)[C@@H](OP(=O)(OCC)OCC)CC[C@H]3[C@@H]1CC2` displayed a GI50 of 13.8 µM.
The same measure, in the same setting: then `COc1cc2c(cc1OP(=O)(O)O)CC[C@@H]1[C@@H]2CC[C@]2(C)[C@@H](OP(=O)(O)O)CC[C@@H]12`, with over 100 µM.

The test system of the next data set is OVCAR-3. Put plainly: Cytotoxicity against human OVCAR-3 cells.
Details: not given
Type of data set: functional.
The compound `CCOP(=O)(OCC)Oc1cc2c(cc1OC)[C@H]1CC[C@]3(C)[C@@H](OP(=O)(OCC)OCC)CC[C@H]3[C@@H]1CC2` registered a 50% growth inhibitory concentration (GI50) of 55 µM.
Still for that read-out and setting: with `CCOP(=O)(OCC)O[C@H]1CC[C@H]2[C@@H]3CCc4cc(O)c(OC)cc4[C@H]3CC[C@]12C` the figure was 15.1 µM.
In the case of `COc1cc2c(cc1OP(=O)(O)O)CC[C@@H]1[C@@H]2CC[C@]2(C)[C@@H](OP(=O)(O)O)CC[C@@H]12`, the GI50 was over 100 µM.

The subject of another data set is Plasma. Description: Drug level in Sprague-Dawley rat plasma at 1 mg/kg, iv assessed as 2-methoxyestradiol level after 120 mins. Type of data set: ADME, organism-based. Further details: dose 1 mg/kg, route intravenous. The settings on record: in vivo, 2 h. The essentials: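 Jugular-cannulated Sprague–Dawley rats were fasted overnight and given a single tail-vein dose in 45% (w/v) hydroxypropyl-β-cyclodextrin in water (0.5 mg/mL, 2 mL/kg). K-EDTA blood was drawn via the cannula and the plasma was frozen below −20 °C. Plasma was acidified with formic acid and analysed by negative-ion ESI LC-MS/MS (MRM). Standard curves were spiked into rat plasma.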
As for `COc1cc2c(cc1O)CC[C@@H]1[C@@H]2CC[C@]2(C)C(=O)CC[C@@H]12`, the Cp stood at 5 ng/mL.

In a further data set the test system is HCT-116. Description: Cytotoxicity against human HCT116 cells. The data set is classed as functional.
Details: not given
The compound `CCOP(=O)(OCC)Oc1cc2c(cc1OC)[C@H]1CC[C@]3(C)[C@@H](OP(=O)(OCC)OCC)CC[C@H]3[C@@H]1CC2` yielded a GI50 of 20.4 µM.
In turn, `CCOP(=O)(OCC)O[C@H]1CC[C@H]2[C@@H]3CCc4cc(O)c(OC)cc4[C@H]3CC[C@]12C` registered a concentration for 50% growth inhibition (GI50) of 19 µM.
`COc1cc2c(cc1OP(=O)(O)O)CC[C@@H]1[C@@H]2CC[C@]2(C)[C@@H](OP(=O)(O)O)CC[C@@H]12`: the GI50 was over 100 µM.

For another data set, the system named is SN12C. Put plainly: Cytotoxicity against human SN12C cells. Type of data set: functional.
Details: not given
Compound `CCOP(=O)(OCC)Oc1cc2c(cc1OC)[C@H]1CC[C@]3(C)[C@@H](OP(=O)(OCC)OCC)CC[C@H]3[C@@H]1CC2` yielded a GI50 of 16.6 µM.
For the compound `CCOP(=O)(OCC)O[C@H]1CC[C@H]2[C@@H]3CCc4cc(O)c(OC)cc4[C@H]3CC[C@]12C`, halving of growth (GI50) required 17.4 µM.
For `COc1cc2c(cc1OP(=O)(O)O)CC[C@@H]1[C@@H]2CC[C@]2(C)[C@@H](OP(=O)(O)O)CC[C@@H]12`, the GI50 was over 100 µM.

The subject of another data set is HOP-62. Description: Cytotoxicity against human HOP62 cells. Type of data set: functional.
Details: not given
`CCOP(=O)(OCC)Oc1cc2c(cc1OC)[C@H]1CC[C@]3(C)[C@@H](OP(=O)(OCC)OCC)CC[C@H]3[C@@H]1CC2` displayed a GI50 of 21.9 µM.
Same read-out and setting: with `COc1cc2c(cc1OP(=O)(O)O)CC[C@@H]1[C@@H]2CC[C@]2(C)[C@@H](OP(=O)(O)O)CC[C@@H]12` the figure was over 100 µM.

A further data set relates to UACC-62. Description: Cytotoxicity against human UACC62 cells.
Details: not given
The data set is classed as functional.
`CCOP(=O)(OCC)Oc1cc2c(cc1OC)[C@H]1CC[C@]3(C)[C@@H](OP(=O)(OCC)OCC)CC[C@H]3[C@@H]1CC2` came in with a GI50 of 11.5 µM.
The same measure, in the same setting: with `CCOP(=O)(OCC)O[C@H]1CC[C@H]2[C@@H]3CCc4cc(O)c(OC)cc4[C@H]3CC[C@]12C` the figure was 14.4 µM; with `COc1cc2c(cc1OP(=O)(O)O)CC[C@@H]1[C@@H]2CC[C@]2(C)[C@@H](OP(=O)(O)O)CC[C@@H]12`, over 100 µM.

The test system of another data set is MDA-MB-435. Description: Cytotoxicity against human MDA-MB-435 cells.
Details: not given
Type of data set: functional.
In the case of `CCOP(=O)(OCC)Oc1cc2c(cc1OC)[C@H]1CC[C@]3(C)[C@@H](OP(=O)(OCC)OCC)CC[C@H]3[C@@H]1CC2`, halving of growth (GI50) required 56.2 µM. That is a double-digit micromolar value.
Consider `CCOP(=O)(OCC)O[C@H]1CC[C@H]2[C@@H]3CCc4cc(O)c(OC)cc4[C@H]3CC[C@]12C`, for which growth was halved (GI50) at 13.2 µM. Compared with the last compound, the GI50 is about 4.3-fold lower.
In turn, `COc1cc2c(cc1OP(=O)(O)O)CC[C@@H]1[C@@H]2CC[C@]2(C)[C@@H](OP(=O)(O)O)CC[C@@H]12` returned a GI50 of over 100 µM.
